High-throughput results as filed in PubChem.
GSK3A inh: inhibitors of human GSK-3 alpha kinase; ADP-Glo luminescence, 60 min; AID 2650; inhibition, % at 10 µM; P49840; 0.1% of 320,000 active;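 active means more than half of replicates show inhibition above 20%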;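 further: GST-tagged GSK-3 alpha with peptide substrate and 25 µM ATP; 0% = DMSO neutral wells and 100% = GW8510 positive control wells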
Rce1 inh: yeast Ras-converting enzyme inhibition | Q03530 | 0.27% of 290,000 active | yeast membranes, quenched prenylated peptide cleavage fluorescence | AID 2563 | calls only;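 active means fall in fluorescence gain of 50% or more versus controls, with final raw signal at or below 3038400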;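 further: plate controls were neutral control wells for no effect and wells lacking membranes for full effect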
Target sequence (Q03530 whole entry, looked up): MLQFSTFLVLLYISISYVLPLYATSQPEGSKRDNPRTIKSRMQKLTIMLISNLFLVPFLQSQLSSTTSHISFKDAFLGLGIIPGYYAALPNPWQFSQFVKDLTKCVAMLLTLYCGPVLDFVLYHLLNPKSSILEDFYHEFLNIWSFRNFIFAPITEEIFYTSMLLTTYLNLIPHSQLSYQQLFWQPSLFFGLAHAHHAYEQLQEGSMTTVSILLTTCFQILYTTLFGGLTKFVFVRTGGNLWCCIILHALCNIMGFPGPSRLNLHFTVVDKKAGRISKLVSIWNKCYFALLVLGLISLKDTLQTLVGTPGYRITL
STK33 inh: blocks human STK33 kinase activity | Q9BYT3 | purified STK33, MBP phosphorylation, ADP-Glo luminescence | inhibition, % at 10 µM | 0.073% of 320,000 active;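 active means inhibition at or above 25%, using the most active replicate where run in duplicate; inactive means inhibition below 25%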
AI-2 QS mod: Vibrio harveyi AI-2 quorum sensing modulation. Vibrio harveyi JMH597 AI-2 luminescence/OD600 ratio, 9 h; hits give low values; strain lacks LuxN and CqsS sensors; 0 = neutral-control median. activity change, % at 7.5 µM. 0.4% of 300,000 active; in the data active means activity change below about -75%, passing the limit was not always enough;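 further: luminescence divided by OD600 gain over 9 h not by final OD600 alone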
GSK3B inh: inhibitors of human GSK3beta kinase | 0.038% of 300,000 active | activity score (negative = inhibition), % at 10 µM | GST-GSK3beta kinase, ADP-Glo luminescence, 60 min; hits give low values | P49841;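 active means more than half of replicate wells score below -50%, meaning over 50% inhibition versus plate controls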;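 further: 0% = median DMSO wells and -100% = median GW8510 positive control wells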
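Assay system: GST-fused GSK3beta enzyme, cell-free / Medium: Tris pH 7.5 buffer with MgCl2, DTT, BSA, heparin / Also added: peptide substrate plus 25 µM ATP (final) / Compound: 10 µM single point / Timing: kinase reaction with compound 60 min at room temperature / Detection: ADP-Glo luminescence / Benchmarks: DMSO neutral wells and GW8510 at 20 µM as positive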
DYRK1A inh: Dyrk1A (rat) kinase inhibition. ADP-Glo luminescence, NFATc1 peptide. inhibition, % at 12.5 µM. 0.43% of 310,000 active. AID 504441; in the data active means inhibition above about 50%;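 further: plate controls were vehicle with enzyme for no effect and no enzyme for full effect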
* = called active by the depositor. Sampled rows, rich in hits. Any-hit rate of the full collection: about 0.99%.

CCOc1ccc(S(=O)(=O)N2CCCC(C(=O)Nc3cc(C)cc(C)c3)C2)cc1 (stereo not drawn) was read as GSK3A inh -1, Rce1 inh inactive, STK33 inh 0, AI-2 QS mod 8, GSK3B inh 0 and DYRK1A inh -1.
Screening COc1ccc2cc(C(=O)C3CCCN(C(=O)CCc4cnn(C)c4)C3)ccc2c1 (stereo not drawn) returned GSK3A inh -1, Rce1 inh active, STK33 inh 0, AI-2 QS mod 22, GSK3B inh 2 and DYRK1A inh -3.
`COc1ccccc1CNCCS(=O)(=O)NN1CCOCC1` gave DYRK1A inh -3.
For COCCCn1nnnc1SCC(=O)Nc1nc(C)c(C)s1 the results were GSK3A inh 2, Rce1 inh inactive, STK33 inh 0, AI-2 QS mod 21, GSK3B inh 1 and DYRK1A inh -1.
Screening Cc1cccc(NC(=O)CSc2nc3ccccc3nc2N2CCCC2)c1C returned GSK3A inh 2, Rce1 inh inactive, STK33 inh 0, AI-2 QS mod 0, GSK3B inh 1 and DYRK1A inh 1.
For Cc1ccc(N(CC(=O)NC2CCCC2)C(=O)c2nsc(Cl)c2Cl)cc1 the results were GSK3A inh -3, STK33 inh 1 and DYRK1A inh -1.
For O=C(Nc1ccc(Cl)c([N+](=O)[O-])c1)C(Sc1ccccc1)c1ccccc1 (stereo not drawn) the results were GSK3A inh 0, Rce1 inh active, STK33 inh -1, AI-2 QS mod 28, GSK3B inh 3 and DYRK1A inh 4.
For c1cnn(Cc2cnc(N3CCOCC3)s2)c1 the results were GSK3A inh 1, Rce1 inh active, AI-2 QS mod 9, GSK3B inh -1 and DYRK1A inh 2.
For CC(C)(C)C(=O)c1sc(Nc2ccccc2)nc1N the results were GSK3A inh 82*, Rce1 inh inactive, STK33 inh 2, AI-2 QS mod 2, GSK3B inh -64* and DYRK1A inh 21.
For COc1ccc(C(C(=O)NC2CCCCC2)N(C(=O)c2snc(C(N)=O)c2N)c2ccc(OC)cc2OC)cc1 (stereo not drawn) the results were GSK3A inh -1, Rce1 inh active, STK33 inh -1, AI-2 QS mod 53, GSK3B inh -3 and DYRK1A inh 3.
Cc1ccc(Cn2cc(/C=N/Nc3ccc([N+](=O)[O-])cn3)c3ccccc32)cc1 was read as GSK3A inh -7, Rce1 inh inactive, STK33 inh 0, AI-2 QS mod 5, GSK3B inh -2 and DYRK1A inh -7.
`CCOc1ccc(-c2cc(CCCC(=O)NCCCOC)no2)cc1` gave GSK3A inh 0, Rce1 inh inactive, STK33 inh 28*, AI-2 QS mod 21, GSK3B inh 2 and DYRK1A inh -1.
`O=C(CCc1ccccc1)Nc1ccc(S(=O)(=O)N2CCCC2)cc1` gave GSK3A inh -2, Rce1 inh inactive, STK33 inh 1, AI-2 QS mod -89*, GSK3B inh 1 and DYRK1A inh 1.
For OC1CCN(c2ncnc3nc[nH]c23)CC1 the results were GSK3A inh 23, Rce1 inh inactive, STK33 inh 4, AI-2 QS mod 8, GSK3B inh 2 and DYRK1A inh 13.
`CCc1noc(C)c1C(=O)N1CC(C)SC1=Nc1ccc(Cl)cc1` (stereo not drawn) gave GSK3A inh 2, STK33 inh 0 and DYRK1A inh 2.
CCCC(=O)N1CCN(c2ccc(NC(=O)c3cc4ccccc4o3)cc2Cl)CC1 was read as GSK3A inh 0, Rce1 inh active, STK33 inh -1, AI-2 QS mod 35, GSK3B inh -1 and DYRK1A inh 2.
For COc1ccccc1CNC(=O)CCCNC(=O)Cn1cnc2sc(C)c(C)c2c1=O the results were GSK3A inh 0, Rce1 inh inactive, STK33 inh 0, AI-2 QS mod 14, GSK3B inh 1 and DYRK1A inh 2.
For COc1cccc(C(=O)O/N=C(\N)c2ccccn2)c1 the results were GSK3A inh 46, STK33 inh 37* and DYRK1A inh 40.
Cc1ccc(Nc2nc(-c3ccc(S(=O)(=O)N4CCOCC4)cc3)cs2)cc1Cl was read as GSK3A inh 0, Rce1 inh active, STK33 inh -1, AI-2 QS mod 34, GSK3B inh 2 and DYRK1A inh -5.
